Columns and labels:
Assay type in all cases: functional
HCT-116 = test: Growth inhibition of human HCT116 cells at 10 uM after 48 hrs by SRB assay relative to control; details: HCT-116, 48 h, read-out: GI
Procedure, shortened: (§1)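 Screened at the National Cancer Institute by the standard NCI protocol using the sulforhodamine B assay, which measures cellular protein. Single dose of 10 µM. Result is percent growth inhibition; values above 100% mean cell number fell below the initial population. Values are the average of duplicates.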

Malme-3M = test: Growth inhibition of human MALME-3M cells at 10 uM after 48 hrs by SRB assay relative to control; details: read-out: GI; procedure, shortened: as §1
UACC-257 = test: Growth inhibition of human UACC257 cells at 10 uM after 48 hrs by SRB assay relative to control; details: UACC-257, 48 h, read-out: GI
Procedure, shortened: (§2)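 NCI screen against its human cancer cell line panel by the standard NCI protocol, SRB protein stain. Single dose of 10 μM. Percent growth inhibition versus control; values above 100% mean the cell population fell below the starting number. Each value is the mean of duplicates.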

SF-539 = test: Growth inhibition of human SF539 cells at 10 uM after 48 hrs by SRB assay relative to control; details: SF-539, 48 h, read-out: GI; procedure, shortened: as §1
K562 = test: Growth inhibition of human K562 cells at 10 uM after 48 hrs by SRB assay relative to control; details: K562, 48 h, read-out: GI; procedure, shortened: as §1
IGROV-1 = test: Growth inhibition of human IGROV1 cells at 10 uM after 48 hrs by SRB assay relative to control; details: IGROV-1, 48 h, read-out: GI; procedure, shortened: as §1
RXF 393 = test: Growth inhibition of human RXF393 cells at 10 uM after 48 hrs by SRB assay relative to control; details: RXF 393, 48 h, read-out: GI; procedure, shortened: as §1
SN12C = test: Growth inhibition of human SN12C cells at 10 uM after 48 hrs by SRB assay relative to control; details: read-out: GI; procedure, shortened: as §1
786-0 = test: Growth inhibition of human 786-0 cells at 10 uM after 48 hrs by SRB assay relative to control; details: 786-0, 48 h, read-out: GI; procedure, shortened: as §1
HCT-15 = test: Growth inhibition of human HCT15 cells at 10 uM after 48 hrs by SRB assay relative to control; details: HCT-15, 48 h, read-out: GI; procedure, shortened: as §1
SK-MEL-28 = test: Growth inhibition of human SK-MEL-28 cells at 10 uM after 48 hrs by SRB assay relative to control; details: SK-MEL-28, 48 h, read-out: GI; procedure, shortened: as §1
PC-3 = test: Growth inhibition of human PC3 cells at 10 uM after 48 hrs by SRB assay relative to control; details: PC-3, 48 h, read-out: GI; procedure, shortened: as §1
Hs-578T = test: Growth inhibition of human Hs 578T cells at 10 uM after 48 hrs by SRB assay relative to control; details: read-out: GI; procedure, shortened: as §1
SNB-19 = test: Growth inhibition of human SNB19 cells at 10 uM after 48 hrs by SRB assay relative to control; details: SNB-19, 48 h, read-out: GI; procedure, shortened: as §2
MCF7 = test: Growth inhibition of human MCF7 cells at 10 uM after 48 hrs by SRB assay relative to control; details: MCF7, 48 h, read-out: GI; procedure, shortened: as §1
UO-31 = test: Growth inhibition of human UO31 cells at 10 uM after 48 hrs by SRB assay relative to control; details: UO-31, 48 h, read-out: GI; procedure, shortened: as §2
HL-60(TB) = test: Growth inhibition of human HL-60(TB) cells at 10 uM after 48 hrs by SRB assay relative to control; details: HL-60, 48 h, read-out: GI
Procedure, shortened: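 Run at NCI under its standard single-dose protocol against a leukemia cell panel. Cells were exposed to 10 µM; growth was read by sulforhodamine B staining of cellular protein and expressed as % growth inhibition versus untreated control. Values above 100% mean the cell population fell below the starting count (cytocidal). Each value is the average of duplicates.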

KM12 = test: Growth inhibition of human KM12 cells at 10 uM after 48 hrs by SRB assay relative to control; details: KM12, 48 h, read-out: GI; procedure, shortened: as §1
SK-MEL-2 = test: Growth inhibition of human SK-MEL-2 cells at 10 uM after 48 hrs by SRB assay relative to control; details: SK-MEL-2, 48 h, read-out: GI; procedure, shortened: as §1
RPMI-8226 = test: Growth inhibition of human RPMI8226 cells at 10 uM after 48 hrs by SRB assay relative to control; details: RPMI-8226, 48 h, read-out: GI; procedure, shortened: as §1
HOP-62 = test: Growth inhibition of human HOP62 cells at 10 uM after 48 hrs by SRB assay relative to control; details: HOP-62, 48 h, read-out: GI; procedure, shortened: as §1
SW-620 = test: Growth inhibition of human SW620 cells at 10 uM after 48 hrs by SRB assay relative to control; details: SW-620, 48 h, read-out: GI; procedure, shortened: as §2
MOLT-4 = test: Growth inhibition of human MOLT4 cells at 10 uM after 48 hrs by SRB assay relative to control; details: MOLT-4, 48 h, read-out: GI; procedure, shortened: as §1
LOX IMVI = test: Growth inhibition of human LOXIMVI cells at 10 uM after 48 hrs by SRB assay relative to control; details: read-out: GI; procedure, shortened: as §1
DU-145 = test: Growth inhibition of human DU145 cells at 10 uM after 48 hrs by SRB assay relative to control; details: DU-145, 48 h, read-out: GI; procedure, shortened: as §1
MDA-MB-468 = test: Growth inhibition of human MDA-MB-468 cells at 10 uM after 48 hrs by SRB assay relative to control; details: MDA-MB-468, 48 h, read-out: GI; procedure, shortened: as §1
OVCAR-8 = test: Growth inhibition of human OVCAR8 cells at 10 uM after 48 hrs by SRB assay relative to control; details: OVCAR-8, 48 h, read-out: GI; procedure, shortened: as §1
SF-268 = test: Growth inhibition of human SF268 cells at 10 uM after 48 hrs by SRB assay relative to control; details: SF-268, 48 h, read-out: GI; procedure, shortened: as §1
OVCAR-5 = test: Growth inhibition of human OVCAR5 cells at 10 uM after 48 hrs by SRB assay relative to control; details: OVCAR-5, 48 h, read-out: GI; procedure, shortened: as §1
CAKI-1 = test: Growth inhibition of human Caki1 cells at 10 uM after 48 hrs by SRB assay relative to control; details: CAKI-1, 48 h, read-out: GI; procedure, shortened: as §1
NCI/ADR-RES = test: Growth inhibition of human NCI/ADR-RES cells at 10 uM after 48 hrs by SRB assay relative to control; details: read-out: GI; procedure, shortened: as §1
HOP-92 = test: Growth inhibition of human HOP92 cells at 10 uM after 48 hrs by SRB assay relative to control; details: HOP-92, 48 h, read-out: GI; procedure, shortened: as §1
SNB-75 = test: Growth inhibition of human SNB75 cells at 10 uM after 48 hrs by SRB assay relative to control; details: SNB-75, 48 h, read-out: GI; procedure, shortened: as §2
ACHN = test: Growth inhibition of human ACHN cells at 10 uM after 48 hrs by SRB assay relative to control; details: read-out: GI; procedure, shortened: as §1

Row | Structure (SMILES) | inhibition of growth at 10 µM (HCT-116) [%] | inhibition of growth at 10 µM (Malme-3M) [%] | inhibition of growth at 10 µM (UACC-257) [%] | inhibition of growth at 10 µM (SF-539) [%] | inhibition of growth at 10 µM (K562) [%] | inhibition of growth at 10 µM (IGROV-1) [%] | inhibition of growth at 10 µM (RXF 393) [%] | inhibition of growth at 10 µM (SN12C) [%] | inhibition of growth at 10 µM (786-0) [%] | inhibition of growth at 10 µM (HCT-15) [%] | inhibition of growth at 10 µM (SK-MEL-28) [%] | inhibition of growth at 10 µM (PC-3) [%] | inhibition of growth at 10 µM (Hs-578T) [%] | inhibition of growth at 10 µM (SNB-19) [%] | inhibition of growth at 10 µM (MCF7) [%] | inhibition of growth at 10 µM (UO-31) [%] | inhibition of growth at 10 µM (HL-60(TB)) [%] | inhibition of growth at 10 µM (KM12) [%] | inhibition of growth at 10 µM (SK-MEL-2) [%] | inhibition of growth at 10 µM (RPMI-8226) [%] | other results
1 | COc1ccccc1NC(=O)c1cccc(-c2cc(=O)c3c(OC)c(OC)c(OC)cc3o2)c1 | 31.9 | 22.9 | -6.14 | 30.5 | 51.2 | 27.5 | 29.3 | 34.6 | 39.2 | 48.4 | 24.6 | 43.6 | 60 | 17.5 | 28.4 | 69.6 | 10.1 | 34.8 | 14.4 | 73.7 | inhibition of growth at 10 µM (HOP-62): 30.6%; inhibition of growth at 10 µM (SW-620): 12.2%; inhibition of growth at 10 µM (MOLT-4): 38.7%; inhibition of growth at 10 µM (LOX IMVI): 52.1%; inhibition of growth at 10 µM (DU-145): 29.6%; inhibition of growth at 10 µM (MDA-MB-468): 24.3%; inhibition of growth at 10 µM (OVCAR-8): 42.7%; inhibition of growth at 10 µM (SF-268): 29.3%; inhibition of growth at 10 µM (OVCAR-5): 18.6%; inhibition of growth at 10 µM (CAKI-1): 43%; inhibition of growth at 10 µM (NCI/ADR-RES): 46.7%; inhibition of growth at 10 µM (HOP-92): 62.5%; inhibition of growth at 10 µM (SNB-75): 30.1%; inhibition of growth at 10 µM (ACHN): 43.8%
2 | COc1cccc(NC(=O)c2cccc(-c3cc(=O)c4c(OC)c(OC)c(OC)cc4o3)c2)c1 | 39.3 | 15.2 | 7.62 | 22.5 | 59.7 | 46.7 | 52.1 | 37.7 | 31.1 | 45.3 | 26.6 | 42.9 | 53.8 | 17.5 | 12.3 | 68.4 | 31.3 | 46.3 | 24.3 | 83 | inhibition of growth at 10 µM (HOP-62): 40.5%; inhibition of growth at 10 µM (SW-620): 10.4%; inhibition of growth at 10 µM (MOLT-4): 51.5%; inhibition of growth at 10 µM (LOX IMVI): 50.1%; inhibition of growth at 10 µM (DU-145): 28.2%; inhibition of growth at 10 µM (MDA-MB-468): 21%; inhibition of growth at 10 µM (OVCAR-8): 53%; inhibition of growth at 10 µM (SF-268): 36.9%; inhibition of growth at 10 µM (OVCAR-5): 9.93%; inhibition of growth at 10 µM (CAKI-1): 25.3%; inhibition of growth at 10 µM (NCI/ADR-RES): 35.2%; inhibition of growth at 10 µM (HOP-92): 58.1%; inhibition of growth at 10 µM (SNB-75): 10.2%; inhibition of growth at 10 µM (ACHN): 37.5%
3 | COc1cc2oc(-c3cccc(NC(=O)c4ccccc4)c3)cc(=O)c2c(OC)c1OC | 32.3 | 13.2 | 0.33 | 32.2 | 56.9 | 21.6 | 25.6 | 23.8 | 21.9 | 34.8 | 26.8 | 46.9 | 2.76 | 8.59 | 22.7 | 49 | 39.5 | 35.6 | 23.2 | 73.4 | inhibition of growth at 10 µM (HOP-62): 21.6%; inhibition of growth at 10 µM (SW-620): 8.49%; inhibition of growth at 10 µM (MOLT-4): 59.4%; inhibition of growth at 10 µM (LOX IMVI): 38.3%; inhibition of growth at 10 µM (DU-145): 14.5%; inhibition of growth at 10 µM (MDA-MB-468): 15.8%; inhibition of growth at 10 µM (OVCAR-8): 39%; inhibition of growth at 10 µM (SF-268): 27.7%; inhibition of growth at 10 µM (OVCAR-5): -0.09%; inhibition of growth at 10 µM (CAKI-1): 12.8%; inhibition of growth at 10 µM (NCI/ADR-RES): 25.5%; inhibition of growth at 10 µM (HOP-92): 52.4%; inhibition of growth at 10 µM (SNB-75): 22.6%; inhibition of growth at 10 µM (ACHN): 38.4%
4 | COc1ccccc1C(=O)Nc1cccc(-c2cc(=O)c3c(O)c(OC)c(OC)cc3o2)c1 | 11.7 | -12.7 | 31.9 | 9.52 | 15.5 | 3.04 | -12.1 | 5.29 | 11.3 | 3.51 | -1.9 | 10.3 | 11.4 | 25.4 | -1.88 | 15.2 | 0.6 | 5.13 | 0.56 | 21.6 | inhibition of growth at 10 µM (HOP-62): 16.5%; inhibition of growth at 10 µM (SW-620): 10.5%; inhibition of growth at 10 µM (MOLT-4): 6.77%; inhibition of growth at 10 µM (LOX IMVI): 4.4%; inhibition of growth at 10 µM (DU-145): -2.87%; inhibition of growth at 10 µM (MDA-MB-468): -22.9%; inhibition of growth at 10 µM (OVCAR-8): 17.5%; inhibition of growth at 10 µM (SF-268): 8.58%; inhibition of growth at 10 µM (OVCAR-5): 5.27%; inhibition of growth at 10 µM (CAKI-1): 9.48%; inhibition of growth at 10 µM (NCI/ADR-RES): 5.26%; inhibition of growth at 10 µM (HOP-92): 5.45%; inhibition of growth at 10 µM (SNB-75): 16.4%; inhibition of growth at 10 µM (ACHN): 5.14%

From ChEMBL document CHEMBL4325889, “Natural products hybrids: 3,5,4'-Trimethoxystilbene-5,6,7-trimethoxyflavone chimeric analogs as potential cytotoxic agents against diverse human cancer cells” (Eur J Med Chem, 2019)
